In data set [1] the test system is Platelet. Description: Antiplatelet activity against human platelets assessed as inhibition of thrombin-induced platelets aggregation at 8 uM pretreated 3 mins before compound addition by aggregometer analysis. The data set is classed as functional, cell-based. The method in brief: (§1)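 Platelets isolated by differential centrifugation and resuspended in Tris/Hepes basal buffer pH 7.4. Exposed to compound or DMSO vehicle for 3 min, then thrombin 40 mU/mL added. Initial aggregation rate (velocity) recorded from aggregation traces. Means of four separate determinations ± S.E.M.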

Data set [2] concerns Platelet. Description: Antiplatelet activity against human platelets assessed as inhibition of collagen-induced platelets aggregation at 8 uM pretreated 3 mins before compound addition by aggregometer analysis. It counts as functional, cell-based. The procedure, abridged:
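Washed platelets in basal buffer pH 7.4 (2-4 × 10⁸ cells/mL) preincubated 3 min with compound (8 µM) or DMSO, then stimulated with collagen […] (so in the source). Aggregation rate relative to vehicle control; means of 4 experiments ± S.E.M.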

Data set [3] can be described thus: (§2) Antiplatelet activity against human platelets assessed as inhibition of thrombin-induced platelets aggregation pretreated 3 mins before compound addition by aggregometer analysis. It counts as functional, cell-based. The conditions noted are these: Platelet. The method in brief:
as §1

Data set [4] relates to Platelet. The data set is described as §2. It counts as functional, cell-based. The method in brief: as §1
Data set [5] is described as follows: Toxicity in human platelet assessed as cell viability at 4 uM after 4 to 6 hrs by alamar blue method. It counts as cell-based. The procedure, abridged: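 Platelet suspensions with 1 mM NaHCO3 and 0.2% BSA kept at 37 °C under 5% CO₂ with compound for 4-6 h. Viability read fluorimetrically by Alamar Blue reduction.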
Data set [6] concerns Platelet. Description: Antiplatelet activity against human platelets assessed as inhibition of phorbol-ester-induced platelets aggregation at 2 to 8 uM pretreated 3 mins before compound addition by aggregometer analysis. It counts as functional, cell-based. The method in brief:
(§3)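 Washed platelets (ACD/apyrase/prostacyclin, differential centrifugation, resuspended in Tris/Hepes basal buffer pH 7.4, 2-4 × 10⁸ cells/mL) preincubated 3 min with test agent or DMSO. Then 20 nM PMA or ionomycin added. Maximal aggregation rate after agonist taken as 100% without compound. Means of 4 experiments ± S.E.M.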

Data set [7] relates to Platelet. Description: Antiplatelet activity against human platelets assessed as inhibition of thrombin-induced platelets aggregation at >4 uM pretreated 3 mins before compound addition by aggregometer analysis. It counts as functional, cell-based.
In data set [8] the test system is Platelet. Description: Increase in cytosolic calcium level in human platelets at 2 uM using fluorescent probe fura 2 by fluorescence assay. The data set is classed as functional, cell-based. The procedure, abridged: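 Cytosolic Ca²⁺ monitored with fura 2 (excitation 340/385 nm, emission 505 nm) in stirred thermostated cuvette after 2 µM compound addition alone, versus DMSO vehicle. Representative of three experiments.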

A short description of data set [9]: Toxicity in human platelets assessed as LDH release at 4 uM after 1 hr. The data set is classed as cell-based. The conditions noted are these: platelet. The method in brief:
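Platelets (2 × 10⁸ cells/mL) incubated 1 h at 37 °C with compound, then centrifuged 3 min at 3000 g. Supernatant LDH measured with 5 mM NADH and 50 mM pyruvate as OD decrease at 340 nm. Total LDH determined after 0.1% Triton X-100 lysis.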

For data set [10], the species on record is Homo sapiens. Description: Inhibition of protein tyrosine kinase phosphorylation in thrombin-stimulated human platelets at 2 uM treated 3 mins before thrombin challenge by SDS/PAGE analysis. The procedure, abridged: (§4)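 Platelets at 300 × 10⁶ cells/mL in basal medium pretreated 3 min with 2 µM compound or DMSO, then left resting or stimulated with thrombin 40 mU/mL. Proteins run on 10% SDS/PAGE, blotted, probed with anti-phosphotyrosine PY20, detected by ECL. Actin immunoblot served as loading control. Four experiments.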

Data set [11] concerns Platelet. Description: Increase in thrombin-indcued cytosolic calcium level in human platelets at 2 uM treated 1 min before thrombin challenge using fluorescent probe fura 2 by fluorescence assay. The data set is classed as functional, cell-based. The method in brief:
(§5)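 Fura 2-loaded platelets in stirred thermostated cuvette; excitation 340/385 nm, emission 505 nm. Compound (2 µM) or DMSO added, thrombin 40 mU/mL given 1 min or 3 min later. Also run with 0.5 mM EGTA added 1 min before compound. Traces representative of three experiments.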

Data set [12] is filed under the species Homo sapiens. Description: Inhibition of protein tyrosine kinase phosphorylation in human platelets at 2 uM by SDS/PAGE analysis. The method in brief: as §4
The test system of data set [13] is Platelet. Description: Antiplatelet activity against human platelets assessed as inhibition of Ca2+-ionophore ionomycin-induced platelets aggregation at 2 to 8 uM pretreated 3 mins before compound addition by aggregometer analysis. It counts as functional, cell-based. The procedure, abridged:
as §3

Data set [14] concerns Platelet. Description: Decrease in thrombin-indcued cytosolic calcium level in human platelets at 2 uM treated 3 mins before thrombin challenge using fluorescent probe fura 2 by fluorescence assay. The data set is classed as functional, cell-based. The method in brief: as §5

The source made the active and inactive calls. No cut-off for these calls is given here.

As for `O=c1c(-c2ccccc2)c[nH]c2c1ccc1[nH]ccc12`, the inhibition result in the data set with Platelet [1] and with Platelet [2] was “Active” throughout.

Regarding `CCn1ccc2c3c(=O)[nH]c(-c4ccccc4)nc3ccc21`, the inhibition result in the data set with Platelet [1] and in the data set with Platelet [2] was “Active” each time.

Regarding `O=c1c(-c2ccccc2)c[nH]c2ccc3[nH]ccc3c12`, the inhibition entry in the data set with Platelet [1] and in the data set on Platelet [2] was “Active” throughout.

`CCn1ccc2c3c(=O)c(-c4ccccc4)c[nH]c3ccc21`: the inhibition result in the data set with Platelet [1] and with Platelet [2] was “Active” throughout.

Regarding `CCn1ccc2c3[nH]cc(-c4ccccc4)c(=O)c3ccc21`, the inhibition result in the data set with Platelet [1] and in the data set with Platelet [2] was “Active” each time.

On to `O=c1[nH]c(-c2ccccc2)nc2ccc3c(ccn3CC3CC3)c12`, for which the inhibition result with Platelet [1] and in the data set on Platelet [2] was “Active” throughout.

For `O=c1[nH]c(-c2ccccc2)nc2ccc3[nH]ccc3c12`, the 50% inhibitory concentration (IC50) in [3] turned out to be 1790 nM. Further, the inhibition result in the data set with Platelet [4] is “Dose-dependent effect”. Further, the Activity result was “Toxic” in [5] and “Non-toxic” in [9]. In addition, the inhibition entry in the data set with Platelet [6], in the data set on Platelet [7], in the data set on Platelet [1], in the data set filed under Homo sapiens [10], with Platelet [2] and with Platelet [13] was “Active” each time. For the same compound, the result with Platelet [8], with Platelet [11] and in the data set on Platelet [14] was Active. The inhibition entry in the data set filed under Homo sapiens [12] was “inactive”.

On to `CCn1ccc2c3c(=O)[nH]c(-c4ccc(OC)cc4)nc3ccc21`, for which the inhibition entry with Platelet [1] and in the data set with Platelet [2] was “Active” in each case.

The values are drawn from ChEMBL document CHEMBL1932927, “Synthesis and evaluation of platelet aggregation inhibitory activity of some 3-phenyl-pyrroloquinazolinones” (Eur J Med Chem, 2012).
